# According to ChEMBL document CHEMBL3526118, “Combination of GSH trapping and time-dependent inhibition assays as a predictive method of drugs generating highly reactive metabolites” (Drug Metab Dispos, 2011):
# How the values were obtained:
# [1] = Intrinsic clearance for reactive metabolites formation assessed as summation of [3H]GSH adduct formation rate-based reactive metabolites formation and cytochrome P450 (unknown origin) inactivation rate-based reactive metabolites formation; details: human
# [2] = molecular target: T1, CYP2D6 (Homo sapiens, UniProt P10635); experiment: Time dependent inhibition of CYP2D6 (unknown origin) at 10 uM by LC/MS system; type: ADME
# T1 sequence (P10635 whole entry): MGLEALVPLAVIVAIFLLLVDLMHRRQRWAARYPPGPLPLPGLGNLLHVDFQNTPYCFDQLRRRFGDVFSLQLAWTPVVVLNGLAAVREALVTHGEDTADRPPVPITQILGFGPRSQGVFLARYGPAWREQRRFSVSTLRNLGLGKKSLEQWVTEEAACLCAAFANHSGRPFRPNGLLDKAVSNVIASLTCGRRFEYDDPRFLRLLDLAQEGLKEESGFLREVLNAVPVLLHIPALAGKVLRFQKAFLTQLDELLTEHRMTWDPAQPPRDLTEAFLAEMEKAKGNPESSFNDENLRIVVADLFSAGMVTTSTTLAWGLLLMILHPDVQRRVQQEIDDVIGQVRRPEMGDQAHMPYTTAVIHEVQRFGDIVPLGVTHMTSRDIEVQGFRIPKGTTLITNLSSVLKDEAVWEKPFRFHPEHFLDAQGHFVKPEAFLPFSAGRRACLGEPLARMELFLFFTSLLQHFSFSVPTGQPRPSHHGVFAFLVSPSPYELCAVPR
# Outline: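 CYP2D6 activity was measured with 30 μM dextromethorphan (final) after 0 or 30 min preincubation of compound with human liver microsomes (1.0 mg/mL) and NADPH-generating system in 0.1 M sodium phosphate. A ten-fold dilution was followed by a 10-min incubation. % inactivation = 100 × [1 − %control(30 min)/%control(0 min)]; threshold 10%.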
# [3] = system: Liver microsome; experiment: Covalent binding in human liver microsomes measured per mg of protein using radiolabelled compound at 10 uM after 1 hr incubation by liquid scintillation counting
# [4] = molecular target: T2, CYP3A4 (Homo sapiens, UniProt P08684); experiment: in vitro
# T2 sequence (P08684 whole entry): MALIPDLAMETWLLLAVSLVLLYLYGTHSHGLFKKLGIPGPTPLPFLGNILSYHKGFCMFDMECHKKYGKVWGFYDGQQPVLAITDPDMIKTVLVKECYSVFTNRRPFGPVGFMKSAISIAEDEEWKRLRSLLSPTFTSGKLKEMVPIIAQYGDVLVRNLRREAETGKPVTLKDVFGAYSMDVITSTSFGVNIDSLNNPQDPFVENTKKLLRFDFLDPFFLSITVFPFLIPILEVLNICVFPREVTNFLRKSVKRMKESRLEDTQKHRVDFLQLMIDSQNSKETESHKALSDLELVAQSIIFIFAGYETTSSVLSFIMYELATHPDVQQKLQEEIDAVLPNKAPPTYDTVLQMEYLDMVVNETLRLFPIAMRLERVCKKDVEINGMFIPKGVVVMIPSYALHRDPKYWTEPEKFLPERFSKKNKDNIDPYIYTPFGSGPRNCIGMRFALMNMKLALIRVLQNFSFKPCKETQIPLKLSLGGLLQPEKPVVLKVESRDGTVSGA
# [5] = Intrinsic clearance for reactive metabolites formation per mg of protein based on cytochrome P450 (unknown origin) inactivation rate by TDI assay; details: human
# [6] = molecular target: T3, CYP2B6 (Homo sapiens, UniProt P20813); experiment: in vitro
# T3 sequence (P20813 whole entry): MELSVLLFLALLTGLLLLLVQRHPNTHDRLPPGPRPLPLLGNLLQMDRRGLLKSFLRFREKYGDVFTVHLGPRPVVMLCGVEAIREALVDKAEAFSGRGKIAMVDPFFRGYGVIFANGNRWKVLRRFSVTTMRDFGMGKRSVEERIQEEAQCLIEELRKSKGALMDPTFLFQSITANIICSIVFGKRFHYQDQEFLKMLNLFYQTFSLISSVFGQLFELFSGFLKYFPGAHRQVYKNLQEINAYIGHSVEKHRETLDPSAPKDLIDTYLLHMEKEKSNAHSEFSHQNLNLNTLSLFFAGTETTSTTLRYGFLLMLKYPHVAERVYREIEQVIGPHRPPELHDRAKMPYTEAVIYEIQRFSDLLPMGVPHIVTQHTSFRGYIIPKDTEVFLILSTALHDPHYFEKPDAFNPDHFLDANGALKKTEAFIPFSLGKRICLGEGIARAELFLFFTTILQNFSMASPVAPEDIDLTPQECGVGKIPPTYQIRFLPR
# [7] = molecular target: T4, CYP2C9 (Homo sapiens, UniProt P11712); experiment: in vitro
# T4 sequence (P11712 whole entry): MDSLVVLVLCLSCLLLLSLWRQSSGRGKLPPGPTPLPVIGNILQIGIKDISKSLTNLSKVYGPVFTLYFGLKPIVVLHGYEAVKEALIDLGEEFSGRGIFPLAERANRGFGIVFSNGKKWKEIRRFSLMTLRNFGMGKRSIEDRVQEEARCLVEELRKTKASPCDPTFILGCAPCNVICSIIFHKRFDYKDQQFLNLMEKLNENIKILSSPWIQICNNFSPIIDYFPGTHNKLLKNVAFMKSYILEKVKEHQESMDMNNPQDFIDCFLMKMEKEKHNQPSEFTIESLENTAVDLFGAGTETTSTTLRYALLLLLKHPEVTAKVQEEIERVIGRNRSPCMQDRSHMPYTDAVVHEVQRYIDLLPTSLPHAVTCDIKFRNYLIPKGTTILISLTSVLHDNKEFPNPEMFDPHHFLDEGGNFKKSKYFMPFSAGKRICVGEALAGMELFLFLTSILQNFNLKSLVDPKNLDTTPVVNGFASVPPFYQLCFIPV
# [8] = molecular target: T5, CYP1A2 (Homo sapiens, UniProt P05177); experiment: in vitro
# T5 sequence (P05177 whole entry): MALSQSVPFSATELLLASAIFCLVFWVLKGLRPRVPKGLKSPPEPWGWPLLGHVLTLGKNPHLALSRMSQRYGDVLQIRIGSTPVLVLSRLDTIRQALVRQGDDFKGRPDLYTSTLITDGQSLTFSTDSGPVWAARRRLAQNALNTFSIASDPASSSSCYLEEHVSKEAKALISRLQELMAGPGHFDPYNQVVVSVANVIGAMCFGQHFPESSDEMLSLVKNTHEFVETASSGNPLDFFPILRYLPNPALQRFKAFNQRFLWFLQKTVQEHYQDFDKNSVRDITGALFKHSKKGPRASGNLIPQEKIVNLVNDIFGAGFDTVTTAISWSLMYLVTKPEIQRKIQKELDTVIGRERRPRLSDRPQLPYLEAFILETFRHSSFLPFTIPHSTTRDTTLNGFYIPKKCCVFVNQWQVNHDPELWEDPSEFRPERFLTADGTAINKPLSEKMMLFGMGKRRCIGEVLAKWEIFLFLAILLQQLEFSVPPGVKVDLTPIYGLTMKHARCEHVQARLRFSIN
# [9] = molecular target: T6, CYP2C8 (Homo sapiens, UniProt P10632); experiment: in vitro
# T6 sequence (P10632 whole entry): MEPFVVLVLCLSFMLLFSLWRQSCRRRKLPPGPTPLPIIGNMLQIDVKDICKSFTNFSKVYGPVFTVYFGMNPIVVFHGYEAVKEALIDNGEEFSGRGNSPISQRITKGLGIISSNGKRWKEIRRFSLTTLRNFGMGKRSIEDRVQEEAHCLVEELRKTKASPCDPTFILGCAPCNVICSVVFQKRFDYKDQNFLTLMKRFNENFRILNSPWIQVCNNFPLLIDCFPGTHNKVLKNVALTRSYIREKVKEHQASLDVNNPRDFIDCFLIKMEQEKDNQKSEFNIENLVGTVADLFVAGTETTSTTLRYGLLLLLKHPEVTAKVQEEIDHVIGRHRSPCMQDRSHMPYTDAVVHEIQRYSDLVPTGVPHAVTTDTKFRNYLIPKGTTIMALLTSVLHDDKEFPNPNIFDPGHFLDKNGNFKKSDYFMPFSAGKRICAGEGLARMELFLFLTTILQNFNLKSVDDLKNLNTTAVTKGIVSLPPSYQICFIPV
# [10] = system: Liver microsome; experiment: Metabolic activation in human liver microsomes assessed as [3H]GSH adduct formation rate measured per mg of protein at 100 uM by [3H]GSH trapping assay
# [11] = molecular target: T7, CYP2C19 (Homo sapiens, UniProt P33261); experiment: Time dependent inhibition of CYP2C19 in human liver microsomes at 30 uM by LC/MS system; type: ADME
# T7 sequence (P33261 whole entry): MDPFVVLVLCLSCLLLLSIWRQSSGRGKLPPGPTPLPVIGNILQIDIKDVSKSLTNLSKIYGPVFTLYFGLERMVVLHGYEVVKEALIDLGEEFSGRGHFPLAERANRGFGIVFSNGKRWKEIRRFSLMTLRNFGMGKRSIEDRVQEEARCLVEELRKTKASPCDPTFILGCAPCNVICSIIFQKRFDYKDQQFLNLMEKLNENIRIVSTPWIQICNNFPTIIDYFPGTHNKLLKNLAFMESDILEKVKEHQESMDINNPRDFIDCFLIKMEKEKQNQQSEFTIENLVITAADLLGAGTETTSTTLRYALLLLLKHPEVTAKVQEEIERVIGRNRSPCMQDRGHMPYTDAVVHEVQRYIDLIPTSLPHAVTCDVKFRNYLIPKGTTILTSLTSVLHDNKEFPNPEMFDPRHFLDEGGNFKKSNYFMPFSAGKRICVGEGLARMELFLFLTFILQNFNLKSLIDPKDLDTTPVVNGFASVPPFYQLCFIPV
# Outline: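 Human liver microsomes at 2.0 mg/mL in preincubation, 0.1 M sodium phosphate, NADPH-generating system; 0- or 30-min preincubation with inhibitor, then tenfold dilution into incubation containing 50 μM (S)-mephenytoin for 10 min; LC separation. Percent inactivation = 100×[1 − %control(30 min)/%control(0 min)] versus inhibitor-free controls; >10% counted positive. Concentration reduced from 100 μM for strong reversible inhibitors.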
# [12] = molecular target: T1, CYP2D6; experiment: in vitro
# [13] = molecular target: T3, CYP2B6; experiment: Time dependent inhibition of CYP2B6 (unknown origin) at 10 uM by LC/MS system; type: ADME
# Outline: (§1)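 CYP2B6 in human liver microsomes (1.0 mg/mL in preincubation), 0.1 M sodium phosphate, NADPH-generating system. Preincubation 0 or 30 min, then ten-fold dilution into incubation solution containing 50 μM bupropion (final) for 10 min. Activity is expressed as percent of the matched no-inhibitor control. % inactivation = 100 × [1 − control(30 min)/control(0 min)]; threshold 10%.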
# [14] = molecular target: T2, CYP3A4; experiment: Time dependent inhibition of CYP3A4 (unknown origin) at 10 uM by LC/MS system; type: ADME
# Outline: (§2)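 CYP3A4: human liver microsomes at 0.5 mg/mL in preincubation, 0.1 M sodium phosphate, NADPH-generating system, 0 or 30 min. Ten-fold dilution into incubation with 2.5 μM midazolam (final), 10 min. Each value is relative to the matched control without inhibitor. % enzyme inactivation = 100 × [1 − %control(30 min)/%control(0 min)]; 10% threshold.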
# [15] = molecular target: T6, CYP2C8; experiment: Time dependent inhibition of CYP2C8 (unknown origin) at 3 uM by LC/MS system; type: ADME
# Outline: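 CYP2C8 in human liver microsomes (1.0 mg/mL in preincubation), 0.1 M sodium phosphate, NADPH-generating system. Preincubation 0 or 30 min, then ten-fold dilution into incubation with 10 μM paclitaxel (final) for 10 min. Activity is taken relative to the matched no-inhibitor control. % inactivation = 100 × [1 − %control(30 min)/%control(0 min)]; threshold 10%.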
# [16] = molecular target: T7, CYP2C19; experiment: in vitro
# [17] = molecular target: T4, CYP2C9; experiment: Time dependent inhibition of CYP2C9 (unknown origin) at 10 uM by LC/MS system; type: ADME
# Outline: (§3)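 Human liver microsomes at 1.0 mg/mL were preincubated 0 or 30 min with compound and NADPH-generating system in 0.1 M sodium phosphate, then diluted ten-fold into incubation containing 200 μM tolbutamide (final) for 10 min to probe CYP2C9. Percent of matched no-inhibitor control was determined at each time. Inactivation = 100 × [1 − ratio of 30-min to 0-min values]; 10% threshold.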
# [18] = molecular target: T3, CYP2B6; experiment: Time dependent inhibition of CYP2B6 (unknown origin) at 30 uM by LC/MS system; type: ADME; outline: as §1
# [19] = molecular target: T4, CYP2C9; experiment: Time dependent inhibition of CYP2C9 (unknown origin) at 30 uM by LC/MS system; type: ADME; outline: as §3
# [20] = molecular target: T1, CYP2D6; experiment: Time dependent inhibition of CYP2D6 (unknown origin) at 30 uM by LC/MS system; type: ADME
# Outline: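 Preincubation with HLMs at 1.0 mg/mL in 0.1 M sodium phosphate plus NADPH-generating system for 0 or 30 min, then tenfold dilution into incubation containing 30 μM dextromethorphan for 10 min; chromatographic read-out. Activity relative to controls without inhibitor; inactivation = 100×[1 − %control(30 min)/%control(0 min)], threshold 10%. Initial 100 μM lowered where reversible inhibition was strong.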
# [21] = molecular target: T3, CYP2B6; experiment: in vitro; remark: listed apart in the source
# [22] = molecular target: T3, CYP2B6; experiment: Time dependent inhibition of CYP2B6 (unknown origin) at 0.3 uM by LC/MS system; type: ADME; outline: as §1
# [23] = system: Liver microsome; details: human, microsomes, 100 µM
# [24] = molecular target: T2, CYP3A4; experiment: Time dependent inhibition of CYP3A4 (unknown origin) at 50 uM by LC/MS system; type: ADME; outline: as §2
# [25] = molecular target: T6, CYP2C8; experiment: Time dependent inhibition of CYP2C8 (unknown origin) at 10 uM by LC/MS system; type: ADME
# Outline: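 CYP2C8 in human liver microsomes (1.0 mg/mL in preincubation), 0.1 M sodium phosphate, NADPH-generating system. Preincubation 0 or 30 min, then ten-fold dilution into incubation with 10 μM paclitaxel (final) for 10 min.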
# [26] = molecular target: T7, CYP2C19; experiment: in vitro; details: human liver microsomes
# [27] = molecular target: T3, CYP2B6; experiment: Time dependent inhibition of CYP2B6 (unknown origin) at 3 uM by LC/MS system; type: ADME
Structure (SMILES),clearance [1] [µL/min/mg],PB [3] [pmol],inhibition at 100 µM [4] [%],clearance [5] [µL/min/mg],inhibition at 100 µM [7] [%],inhibition at 100 µM [8] [%],inhibition at 100 µM [9] [%],Drug metabolism [10],inhibition at 100 µM [12] [%],inhibition at 10 µM [14] [%],inhibition at 30 µM [19] [%],inhibition at 100 µM ([16]; microsomes) [%],CLH [23] [µL/min/mg],further results
CNCCC(Oc1ccc(C(F)(F)F)cc1)c1ccccc1 (stereo not drawn) [FLUOXETINE],0.008,15,< 10,0.008,< 10,12,< 10,metabolite_not_detected,,,,,,inhibition at 10 µM [2]: < 10%; inhibition at 100 µM [6]: < 10%; inhibition at 30 µM [11]: 36%
COc1cc(C(=O)NS(=O)(=O)c2ccccc2C)ccc1Cc1cn(C)c2ccc(NC(=O)OC3CCCC3)cc12 [ZAFIRLUKAST],0.207,36.4,,0.207,,11,,metabolite_not_detected,< 10,43,,,,inhibition at 10 µM [13]: < 10%; inhibition at 3 µM [15]: < 10%; inhibition at 100 µM ([16]; human liver microsomes): < 10%; inhibition at 10 µM [17]: < 10%
Cc1ccc(-c2cc(C(F)(F)F)nn2-c2ccc(S(N)(=O)=O)cc2)cc1 [CELECOXIB],,13,,,,< 10,< 10,metabolite_not_detected,,< 10,< 10,< 10,,inhibition at 30 µM [18]: < 10%; inhibition at 30 µM [20]: < 10%
Clc1ccccc1CN1CCc2sccc2C1 [TICLOPIDINE],,,26,,< 10,36,< 10,,,,,,,inhibition at 10 µM [2]: < 10%; inhibition at 0.1 µM [21]: 35%
COC(=O)[C@H](c1ccccc1Cl)N1CCc2sccc2C1 [CLOPIDOGREL],1.08,417.4,,0.848,< 10,< 10,< 10,23.6 pmol/min,< 10,,,10,0.236,inhibition at 0.3 µM [22]: 44%
C#C[C@]1(O)CC[C@H]2[C@@H]3CCc4cc(O)ccc4[C@H]3CC[C@@]21C [ETHINYL ESTRADIOL],0.427,937.5,,0.087,,18,,34 pmol/min,< 10,,27,,0.34,inhibition at 50 µM [24]: 65%; inhibition at 30 µM [18]: < 10%; inhibition at 10 µM [25]: < 10%; inhibition at 10 µM [26]: < 10%
CCOC(=O)C1=C(COCCN)NC(C)=C(C(=O)OC)C1c1ccccc1Cl (stereo not drawn) [AMLODIPINE],,7.1,42,,,< 10,< 10,metabolite_not_detected,< 10,< 10,< 10,,,inhibition at 3 µM [27]: < 10%; inhibition at 30 µM [20]: < 10%; inhibition at 100 µM ([16]; human liver microsomes): < 10%
O=C(O)COc1ccc(C(=O)c2cccs2)c(Cl)c1Cl,0.111,436.7,< 10,0.069,,< 10,< 10,4.2 pmol/min,< 10,,,35,0.042,inhibition at 100 µM [6]: < 10%; inhibition at 10 µM [17]: 28%
